Screening results from PubChem BioAssay.
The list is not random: actives were taken first. Their share in the collection is about 0.95%.
HNF4A DNA FP – change in binding of human HNF4 alpha to DNA | activity change, % at 10 µM | AID 1224865 | HNF4a-FITC DNA binding, fluorescence polarization, 1 h | P41235 | 360,000 compounds, 0.3% hits; in the data active = activity change above about 30%, passing the limit was not always enough
CSN deneddyl inh – inhibitors of human CSN-mediated cullin deneddylation; Q92905; Purified CSN, SCF-Nedd8-OG deneddylation, fluorescence polarization; inhibition, % at 12.5 µM; 360,000 compounds, 0.38% hits; AID 651999;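 active = pattern-corrected inhibition above about 35%, with an unprinted fluorescence ratio check between 0.5 and 1.5, limit read from the data, passing the limit was not always enough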;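 also: 0% = enzyme with substrate and 100% = substrate without enzyme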
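Material: human Csn5 produced in HEK293T cells; Input: enzyme 0.24 nM; Reagent: SCFSkp2-Nedd8OG substrate at 10 nM final; Dosing: 12.5 µM compound; Incubation: 90 min reaction at room temperature; Detection: fluorescence polarization of the substrate; Evaluation: % inhibition of substrate cleavage by Csn5; Control set: substrate-only high control, full reaction low control.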
ASAP1 inh – ASAP1 ArfGAP inhibition. Q9ULH1. ASAP1-stimulated ARF1 GTP hydrolysis, GDP FP detection. inhibition, % at 16.5 µM. 360,000 compounds, 0.19% hits; in the data active = inhibition above about 25%;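 also: 0% = vehicle with enzyme and substrate and 100% = no enzyme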
ARFGAP1 inh – rat ARFGAP1 inhibition | Q62848 | Arfgap1-stimulated ARF1 GTP hydrolysis, GDP FP detection | inhibition, % at 16.5 µM | 360,000 compounds, 0.26% hits | AID 651572;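 active = inhibition above a per-plate limit, mean inhibition of low control wells plus 3 SD, cut at about 25% in these data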;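 also: 0% = DMSO wells with enzyme and 100% = wells lacking Arfgap1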
Target sequence (Q62848 1-136 limits assumed): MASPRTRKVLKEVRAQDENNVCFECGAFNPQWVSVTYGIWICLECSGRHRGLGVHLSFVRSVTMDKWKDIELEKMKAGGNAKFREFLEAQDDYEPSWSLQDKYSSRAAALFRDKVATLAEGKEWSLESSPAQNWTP
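Assay system: purified rat His6-Arfgap1 residues 1-136 (GAP domain); Reagent: human Δ17 ARF1 bound to GTP; Dosing: 16.5 µM single point, 1.26% DMSO; Times: GTP hydrolysis reaction 2 h at 25 °C; Signal: FP, GDP Alexa 633 tracer displaced from anti-GDP antibody, 620/688 nm; Measure: % inhibition from polarization.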
* marks the source's active call; other numbers are inactive results; . = not tested or not shown.

SMILES	HNF4A DNA FP	CSN deneddyl inh	ASAP1 inh	ARFGAP1 inh
CCNC(=O)N1CCN(c2ccc(N3CCN(Cc4ccccc4)[C@H](C)C3)c(C)c2)[C@@H](C)C1	.	.	-9	1
Cc1cc(/C=C2\SC(=S)NC2=O)cc(C)c1O	34*	33	-13	3
O=C(CC1CCCC1)N[C@@H](Cc1cccnc1)C(=O)N1CCC[C@H]1C(=O)NC1CCCC1	.	.	15	2
c1ccc(CC[C@@H]2CC[C@@H](CCc3ccccc3)N2)cc1	7	43*	15	13
CS(=O)(=O)N(CC(=O)N1CCOCC1)c1ccc(Cl)cc1	0	-6	4	0
NNc1nc2c(-c3ccc(Cl)cc3)nnn2c2ccccc12	39*	27	8	19
Cc1ccn2c(NC3CCCCC3)c(-c3ccc(SC4CCCCC4)cc3)nc2c1	54*	19	-1	10
COc1ccccc1NC(=O)CSc1nnc(-c2ccoc2C)n1CC1CCCO1 (stereo not drawn)	-2	2	5	6
CCCCc1nnn2c1C1c3cc(-c4cccnc4)ccc3CCN1C(=O)C2 (stereo not drawn)	.	.	-3	12
O=C(COc1ccccc1)Nc1sc2c(c1C(=O)NCc1cccnc1)CCCC2	-12	41*	0	8
O=C(c1cnn2c(C(F)(F)F)cc(-c3ccc4c(c3)OCO4)nc12)N1CCCCC1	-2	-3	14	3
COC(=O)[C@]12C[C@H](CC(=O)NCc3ccc(OC)c(OC)c3)C(=O)N(CCC3=CCCCC3)C1=C[C@H](COCc1ccccc1)O[C@@H]2C	.	.	-3	2
CN(/N=C/c1ccncc1)c1cnn(-c2ccc(F)c(Cl)c2)c(=O)c1Cl	-2	44*	-14	8
CS(=O)(=O)c1ccc(C(=O)NNC(=O)c2ccccc2-n2cccc2)cc1	5	-6	-6	15
CCO[C@@H]1OC(C(=O)O)=C[C@H](c2csc3ccccc23)[C@H]1CCCO	2	5	5	1
CCCN1C(=O)c2[nH]nc(-c3ccccc3)c2C1c1ccc(F)cc1 (stereo not drawn)	.	.	-4	11
CC(C)CCNC(=O)COC(=O)/C=C/c1ccc2ccccc2n1	-2	-6	-2	5
CCOc1ccc(C(=O)Nc2cc(NC(=O)c3ccc(OCC)c(Cl)c3)cc(C(=O)O)c2)cc1Cl	0	49*	14	3
O=c1/c(=C\c2cc([N+](=O)[O-])cc([N+](=O)[O-])c2O)sc2nc3ccccc3n12	40*	14	.	.
COc1ccc(-c2ccc3c(n2)CCCN3S(=O)(=O)c2ccccc2C)cc1	.	.	12	0
Cn1c(N/N=C/c2cc3ccccc3nc2Cl)nc2ccccc21	60*	11	6	1
O=C(NCCN1CCC(n2c(=O)[nH]c3ccccc32)CC1)c1cccc2c1-c1ccccc1C2=O	1	49*	3	8
Oc1c(C=C2N=c3ccccc3=N2)sc(=S)n1-c1ccc2ccccc2c1	4	-6	8	-6
C[C@H](c1ccccc1)N1C[C@@H](COCc2ccccc2)Oc2cccc(Oc3ccc(C(C)(C)C)cc3)c2S1(=O)=O	.	.	1	1
C[C@@H]1ON(C)[C@H]2C[C@H]3c4[nH]c5c(-c6ccc(Cl)cc6)cccc5c4CCN3C(=O)[C@@H]12	.	.	9	-1
SMILES	HNF4A DNA FP	CSN deneddyl inh	ASAP1 inh	ARFGAP1 inh
CCc1ccc(N=C2NC(=O)/C(=C/c3cc(OC)c(OC)c(OC)c3)S2)cc1	3	-1	-4	-3
O=C(NC(=S)N1CC=CCC1)c1ccccc1	-4	2	0	4
COc1cccc(OC)c1C(=O)N1CCOCC1	34*	1	4	-13
COCC(=O)NCC1CCN(C(=O)C(=O)c2cccs2)CC1	.	.	2	6
Cn1cncc1C#Cc1ccc2cc(C3(O)CCCCC3)oc(=O)c2c1	3	36*	-4	-2
CC(C)C(C(=O)O)N1C(=O)/C(=C/c2cccn2C)SC1=S (stereo not drawn)	88*	66*	14	7
COc1ccc(NC(=O)C/C(C)=N/NC(=O)c2cnccn2)cc1	30*	2	4	11
O=C(Nc1ccc(S(=O)(=O)Nc2ncccn2)cc1)C1=COCCO1	13	-1	2	-3
Cn1cnnc1SCC(=O)Nc1ccc(OCc2ccccc2)cc1	3	50*	-2	0
